Usually IC50 stands for the concentration needed to halve the response being measured.

The values that follow come from ChEMBL document CHEMBL1153214, “Synthesis and PGE(2) production inhibition of 1H-furan-2,5-dione and 1H-pyrrole-2,5-dione derivatives” (Bioorg Med Chem Lett, 2010).

Experiment [1] deals with RAW264.7. Put plainly: Cytotoxicity against LPS-stimulated mouse RAW264.7 cells assessed as cell viability after 24 hrs by MTT assay. The format is cell-based. As to conditions: RAW264.7, 24 h; call rule not given here. An outline of the steps: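 RAW 264.7 cells plated at 10⁵ cells/well in 96-well plates, treated with various concentrations of compounds in the presence of LPS. Viability read by colorimetric MTT assay 24 h after treatment.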
(Tetrazolium assays rely on reduction of a dye to a coloured formazan, in cell work by metabolically active cells.)

The subject of experiment [2] is RAW264.7. Kind of experiment: Antiinflammatory activity in mouse RAW264.7 cells assessed as inhibition of LPS-induced PGE2 production by EIA. The class given is functional, cell-based. Summed up: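 RAW 264.7 macrophages seeded at 10⁵ cells/well in 96-well plates. Cells pretreated with test samples at increasing concentrations or NS398 as positive control, then stimulated with LPS 1 µg/ml for the indicated time. PGE₂ in the medium quantified by EIA. IC50 derived; experiments run at least three times.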

For experiment [3], the target named is T1, Prostaglandin G/H synthase 2 (Homo sapiens, UniProt P35354).
T1 sequence (P35354 whole entry): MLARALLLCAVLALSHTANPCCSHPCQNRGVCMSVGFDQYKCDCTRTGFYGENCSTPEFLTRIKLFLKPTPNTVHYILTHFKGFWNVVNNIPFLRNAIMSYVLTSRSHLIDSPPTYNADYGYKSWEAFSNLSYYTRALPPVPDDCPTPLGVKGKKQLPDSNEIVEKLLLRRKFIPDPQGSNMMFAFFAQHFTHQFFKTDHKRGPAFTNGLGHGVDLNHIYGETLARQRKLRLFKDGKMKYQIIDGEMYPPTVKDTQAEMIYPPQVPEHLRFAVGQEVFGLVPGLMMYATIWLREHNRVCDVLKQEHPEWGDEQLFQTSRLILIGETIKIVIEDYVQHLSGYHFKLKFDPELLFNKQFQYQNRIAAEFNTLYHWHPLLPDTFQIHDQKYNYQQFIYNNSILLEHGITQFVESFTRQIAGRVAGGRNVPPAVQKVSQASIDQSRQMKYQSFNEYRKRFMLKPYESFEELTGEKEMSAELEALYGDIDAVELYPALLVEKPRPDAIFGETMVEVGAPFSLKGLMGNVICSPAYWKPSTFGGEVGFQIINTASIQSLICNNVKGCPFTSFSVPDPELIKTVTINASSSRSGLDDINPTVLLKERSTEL
Kind of experiment: Inhibition of COX2 assessed as PGF2alpha level by EIA.

Setting [4] is: Mus musculus, RAW264.7, read-out: IC50.

Take `COc1cc(C2=C(c3ccccc3)C(=O)NC2=O)cc(OC)c1OC`: the results for the IC50 in experiment [1] and in experiment [2] (setting [4]) were 151 µM and 25.1 µM, respectively.
In the case of `COc1ccc(C2=C(c3ccccc3)C(=O)NC2=O)cc1OC`, the IC50 in experiment [1] amounted to 305 µM; in experiment [2] (setting [4]), 132 µM.
For `CC(=O)Oc1ccc(C2=C(c3ccc(S(C)(=O)=O)cc3)C(=O)OC2=O)cc1`, the IC50 in experiment [3] turned out to be 16.6 µM; in experiment [1] it was 262 µM; in experiment [2] (setting [4]), 4.41 µM.
For the molecule `COc1cccc(C2=C(c3ccccc3)C(=O)NC2=O)c1`, the IC50 came out at 260 µM in experiment [1] and 9.95 µM in experiment [2] (setting [4]).
As to `CS(=O)(=O)c1ccc(C2=C(c3ccccc3)C(=O)NC2=O)cc1`, the IC50 in experiment [3] was determined as 17.5 µM; in experiment [1], 269 µM; in experiment [2] (setting [4]), 2.71 µM.
`CS(=O)(=O)Nc1ccc([N+](=O)[O-])cc1OC1CCCCC1` [NS-398]: the IC50 in experiment [2] (setting [4]) is 4.8 µM.
With `CSc1ccc(C2=C(c3ccc(F)cc3)C(=O)NC2=O)cc1`, the IC50 worked out at 121 µM in experiment [1] and 25.5 µM in experiment [2] (setting [4]).
Take `COc1cc(C2=C(c3ccccc3)C(=O)OC2=O)cc(OC)c1OC`: the IC50 in experiment [1] was determined as 313 µM; in experiment [2] (setting [4]), 37.1 µM.
`COc1ccc(C2=C(c3ccccc3)C(=O)OC2=O)cc1OC`: the concentration for half-maximal inhibition (IC50) in experiment [1] was found to be 257 µM; in experiment [2] (setting [4]), 71.3 µM.
As for `O=C1NC(=O)C(c2cccc(O)c2)=C1c1ccccc1`, the results for the IC50 in experiment [1] and in experiment [2] (setting [4]) were 158 µM and 13.8 µM, respectively.
For the molecule `O=C1OC(=O)C(c2ccc3c(c2)OCO3)=C1c1ccccc1`, the results for the IC50 in experiment [3], in experiment [1] and in experiment [2] (setting [4]) were 18.5 µM, 329 µM and 7.13 µM, respectively.
The like results for `CSc1ccc(C2=C(c3ccccc3)C(=O)NC2=O)cc1` were, in that order, 16.3 µM, 152 µM and 4.73 µM.
For `CSc1ccc(C2=C(c3ccc(NC(C)=O)cc3)C(=O)OC2=O)cc1`, in that order: 20.1 µM, 250 µM and 5.71 µM.
For `O=C1NC(=O)C(c2ccc(O)c(O)c2)=C1c1ccccc1`, in that order: 16 µM, 207 µM and 2.69 µM.
For the molecule `O=C1NC(=O)C(c2ccccc2)=C1c1ccccc1`, the IC50 in experiment [1] came to 270 µM; in experiment [2] (setting [4]) it was 27.9 µM.
In the case of `CS(=O)(=O)c1ccc(C2=C(c3ccc(F)cc3)C(=O)NC2=O)cc1`, the IC50 in experiment [1] turned out to be 261 µM; in experiment [2] (setting [4]), 10.8 µM.
For `O=C1NC(=O)C(c2ccc3c(c2)OCO3)=C1c1ccccc1`, in that order: 195 µM and 7.96 µM.
The like results for `C[S+]([O-])c1ccc(C2=C(c3ccccc3)C(=O)NC2=O)cc1` (configuration not stated) were, in that order, 303 µM and 21.5 µM.
The like results for `COc1ccc(C2=C(c3ccc([S+](C)[O-])cc3)C(=O)OC2=O)cc1` (configuration not stated) were, in that order, 284 µM and 23.8 µM.
`CS(=O)(=O)c1ccc(C2=C(c3ccc(O)cc3)C(=O)NC2=O)cc1`: the IC50 in experiment [1] is 171 µM; in experiment [2] (raw264.7), “Not Active”.
Regarding `CS(=O)(=O)c1ccc(C2=C(c3ccccc3)C(=O)OC2=O)cc1`, the 50% inhibitory concentration (IC50) in experiment [1] was 266 µM; in experiment [2] (setting [4]), 15.4 µM.
The like results for `CC(=O)Oc1ccc(C2=C(c3ccc([S+](C)[O-])cc3)C(=O)OC2=O)cc1` (configuration not stated) were, in that order, 262 µM and 68.8 µM.
For `C[S+]([O-])c1ccc(C2=C(c3ccc(F)cc3)C(=O)NC2=O)cc1` (configuration not stated), in that order: 242 µM and 45.2 µM.
For `C[S+]([O-])c1ccc(C2=C(c3ccc(O)cc3)C(=O)NC2=O)cc1` (configuration not stated), in that order: 213 µM and 98.1 µM.
Take `CSc1ccc(C2=C(c3ccc(O)cc3)C(=O)NC2=O)cc1`: the results for the IC50 in experiment [3], in experiment [1] and in experiment [2] (setting [4]) were 21 µM, 125 µM and 0.84 µM, respectively.
Take `COc1ccc(C2=C(c3ccc(SC)cc3)C(=O)OC2=O)cc1`: the IC50 in experiment [1] was 266 µM; in experiment [2] (setting [4]), 12.6 µM.
Take `NS(=O)(=O)c1ccc(C2=C(c3ccccc3)C(=O)NC2=O)cc1`: the IC50 amounted to 15.6 µM in experiment [3] and 158 µM in experiment [1].
For `CSc1ccc(C2=C(c3ccc(N(C(C)=O)C(C)=O)cc3)C(=O)OC2=O)cc1`, the IC50 in experiment [1] was 277 µM; in experiment [2] (setting [4]), 78.5 µM.
On to `O=C1NC(=O)C(c2cc(O)c(O)c(O)c2)=C1c1ccccc1`, for which the IC50 was 17.5 µM in experiment [3], 261 µM in experiment [1] and 8.19 µM in experiment [2] (setting [4]).
Regarding `COc1ccc(C2=C(c3ccc(S(C)(=O)=O)cc3)C(=O)OC2=O)cc1`, the results for the IC50 in experiment [1] and in experiment [2] (raw264.7) were 271 µM and “Not Active”, respectively.
Consider `CSc1ccc(C2=C(c3ccc(OC(C)=O)cc3)C(=O)OC2=O)cc1`, for which the values for the concentration for half-maximal inhibition (IC50) in experiment [1] and in experiment [2] (setting [4]) were 334 µM and 30.5 µM, respectively.
With `CSc1ccc(C2=C(c3ccccc3)C(=O)OC2=O)cc1`, the IC50 is 18.5 µM in experiment [3], 195 µM in experiment [1] and 3.58 µM in experiment [2] (setting [4]).
